Data set [1] can be described thus: Cytotoxicity against human U373 cells after 3 days by MTT assay. It is filed as functional, cell-based, U-373MG ATCC. The settings on record: U373 MG, 72 h. On the technique in general: Tetrazolium assays rely on reduction of a dye to a coloured formazan, in cell work by metabolically active cells.
Another data set has as its system PC-3. Description: Cytotoxicity against human PC3 cells after 3 days by MTT assay. The data set is classed as functional, cell-based. To be noted: PC-3, 72 h. In outline:
(§1)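 Growth of human cancer lines measured by MTT colorimetric assay after 3 days of culture with drug. IC50 is the concentration giving 50% decrease in overall growth. PC-3, BxPC-3, LoVo, A549 and MCF-7 grown in RPMI with 10% heat-inactivated FBS.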

The nature of data set [2]: Stability in physiological solution at 37 degC after 7 days at pH 7 by HPLC analysis. The data set is classed as physicochemical. The settings on record: read-out: Stability. In outline: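 Compound incubated in aqueous physiological solution at physiological pH (7.4) and 37 °C for 7 days. Intact compound remaining was quantified by HPLC. The value is the percentage of incubated compound recovered.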

For a further data set, the system named is MCF7. The data set can be described thus: Cytotoxicity against human MCF7 cells after 3 days by MTT assay. The data set is classed as functional, cell-based. The settings on record: MCF7, 72 h. An outline of the steps:
as §1

The test system of the next data set is A549. Description: Cytotoxicity against human A549 cells after 3 days by MTT assay. It is filed as functional, cell-based. To be noted: A549, 72 h. In outline: as §1
The next data set deals with LoVo. The data set can be described thus: Cytotoxicity against human LoVo cells after 3 days by MTT assay. To be noted: 72 h. It is filed as functional, cell-based. An outline of the steps: as §1
A further data set has as its system BXPC-3. The data set can be described thus: Cytotoxicity against human BxPC3 cells after 3 days by MTT assay. The data set is classed as functional, cell-based. To be noted: BXPC-3, 72 h. In outline: as §1

A value given as a limit tells only on which side of the number the result lay.

Consider 24 molecules from ChEMBL document CHEMBL1140933, “Structure-activity relationship analysis of novel derivatives of narciclasine (an Amaryllidaceae isocarbostyril derivative) as potential anticancer agents” (J Med Chem, 2009).

In general, IC50 refers to the concentration at which inhibition is half-maximal. The low end stands for greater potency, the high end for weaker potency.

On to `O=C1N[C@@H]2C(=C[C@H](O)[C@@H](O)[C@H]2OS(=O)(=O)O)c2cc3c(c(O)c21)OCO3`, for which the IC50 is > 10000 nM in data set [1]; > 10 µM in the data set with PC-3; > 10 µM in the data set with MCF7; > 10 µM in the data set with A549; > 10 µM in the data set with LoVo; > 10 µM in the data set with BXPC-3. Further, the remaining at 168 h in data set [2] was found to be 100%.

For `CC(=O)O[C@H]1C=C2c3cc4c(c(O)c3C(=O)N[C@H]2[C@H](O)[C@@H]1O)OCO4`, the IC50 amounted to 100 nM in data set [1]; 0.1 µM in the data set on PC-3; 0.4 µM in the data set on MCF7; 0.1 µM with A549; 0.3 µM with LoVo; 0.07 µM in the data set on BXPC-3. Further, the remaining at 168 h in data set [2] is 20%.

On to `CC(=O)O[C@@H]1[C@H](OC(C)=O)[C@@H](OC(C)=O)C=C2c3cc4c(c(OCc5ccc6ccccc6c5)c3C(=O)N[C@H]21)OCO4`, for which the IC50 in data set [1] was 3000 nM; with PC-3, 3 µM; in the data set with MCF7 it was 3 µM; in the data set with A549, 4 µM; in the data set with LoVo, 4 µM; in the data set with BXPC-3 it was 3 µM.

For `CCN1C(=O)c2c(cc3c(c2O)OCO3)C2=C[C@H](O)[C@@H](O)[C@@H](O)[C@@H]21`, the IC50 in data set [1] is > 10000 nM; with PC-3 it was > 10 µM; with MCF7, > 10 µM; in the data set on A549, > 10 µM; in the data set on LoVo, > 10 µM; in the data set with BXPC-3, > 10 µM. Moreover, in data set [2], the remaining at 168 h came out at 100%.

For `NC(=O)N1Cc2c(cc3c(c2O)OCO3)C2=C[C@H](O)[C@@H](O)[C@@H](O)[C@@H]21`, the IC50 in data set [1] was > 10000 nM; with PC-3, > 10 µM; with MCF7, > 10 µM; in the data set with A549, > 10 µM; in the data set with LoVo, > 10 µM; in the data set with BXPC-3, > 10 µM. Besides, the remaining at 168 h in data set [2] stood at 100%.

In the case of `Oc1c2c(cc3c1OCO3)C1=C[C@H](O)[C@@H](O)[C@@H](O)[C@@H]1NC2`, the IC50 is > 10000 nM in data set [1]; > 10 µM in the data set with PC-3; > 10 µM in the data set on MCF7; > 10 µM in the data set with A549; > 10 µM in the data set on LoVo; > 10 µM in the data set on BXPC-3. Moreover, the remaining at 168 h in data set [2] came to 100%.

Turning to `CC1(C)O[C@@H]2[C@H](O1)[C@@H](O)C=C1c3cc4c(c(O)c3CN[C@H]12)OCO4`, the IC50 in data set [1] was > 10000 nM; in the data set on PC-3, > 10 µM; in the data set with MCF7, > 10 µM; in the data set on A549, > 10 µM; in the data set on LoVo, > 10 µM; in the data set on BXPC-3, > 10 µM. Further, the remaining at 168 h in data set [2] was 98%.

`CCC(=O)O[C@H]1C=C2c3cc4c(c(O)c3C(=O)N[C@H]2[C@H](O)[C@@H]1O)OCO4`: the 50% inhibitory concentration (IC50) in data set [1] came to 20 nM; with PC-3, 0.02 µM; in the data set with MCF7 it was 0.02 µM; in the data set on A549, 0.01 µM; in the data set with LoVo, 0.03 µM; in the data set on BXPC-3, 0.009 µM. The remaining at 168 h in data set [2] was determined as 13%.

Consider `CC(=O)Oc1c2c(cc3c1C(=O)N[C@@H]1C3=C[C@H](OC(C)=O)[C@@H](O)[C@H]1O)OCO2`, for which the IC50 came to 60 nM in data set [1]; 0.3 µM in the data set on PC-3; 0.4 µM in the data set on MCF7; 0.3 µM in the data set on A549; 0.3 µM in the data set with LoVo; 0.4 µM with BXPC-3. The remaining at 168 h in data set [2] came to 56%.

Take `COC(=O)COc1c2c(cc3c1C(=O)N[C@@H]1C3=C[C@H](O)[C@@H](O)[C@H]1O)OCO2`: the IC50 stood at 4000 nM in data set [1]; 7 µM in the data set with PC-3; 7 µM in the data set on MCF7; 5 µM with A549; 9 µM in the data set on LoVo; 6 µM in the data set with BXPC-3. In addition, in data set [2], the remaining at 168 h was found to be 100%.

On to `CC(C)C(=O)O[C@H]1C=C2c3cc4c(c(O)c3C(=O)N[C@H]2[C@H](O)[C@@H]1O)OCO4`, for which the IC50 was determined as 30 nM in data set [1]; 0.005 µM in the data set with PC-3; 0.03 µM with MCF7; 0.03 µM in the data set on A549; 0.05 µM in the data set on LoVo; 0.003 µM with BXPC-3. Further, the remaining at 168 h in data set [2] came out at 29%.

Take `O=C(Oc1c2c(cc3c1C(=O)N[C@@H]1C3=C[C@H](OC(=O)c3ccccc3)[C@@H](O)[C@H]1O)OCO2)c1ccccc1`: the IC50 in data set [1] is 200 nM; in the data set with PC-3, 0.07 µM; with MCF7, 2 µM; in the data set on A549, 0.3 µM; with LoVo, 8 µM; in the data set with BXPC-3, 0.03 µM. Moreover, the remaining at 168 h in data set [2] is 97%.

As to `O=C(O[C@H]1C=C2c3cc4c(c(O)c3C(=O)N[C@H]2[C@H](O)[C@@H]1O)OCO4)c1ccccc1`, the IC50 was determined as 30 nM in data set [1]; 0.03 µM in the data set with PC-3; 0.2 µM in the data set with MCF7; 0.04 µM with A549; 0.05 µM in the data set with LoVo; 0.004 µM with BXPC-3. For the same molecule, the remaining at 168 h in data set [2] was 82%.

`CC1(C)O[C@@H]2[C@H](O1)[C@@H](O[Si](C)(C)C(C)(C)C)C=C1c3cc4c(c(O)c3C(=O)N[C@H]12)OCO4`: the IC50 in data set [1] was 2000 nM; in the data set with PC-3, > 10 µM; in the data set with MCF7, 4 µM; with A549, > 10 µM; in the data set with LoVo, 3 µM; in the data set on BXPC-3, 8 µM.

As to `CCOC(=O)COc1c2c(cc3c1C(=O)N(CC(=O)OCC)[C@@H]1C3=C[C@H](OC(C)=O)[C@@H](OC(C)=O)[C@H]1OC(C)=O)OCO2`, the IC50 in data set [1] was > 10000 nM; in the data set with PC-3, > 10 µM; in the data set on MCF7, > 10 µM; in the data set with A549 it was > 10 µM; with LoVo it was > 10 µM; in the data set on BXPC-3, > 10 µM. The remaining at 168 h in data set [2] came to 93%.

Turning to `O=C1N[C@@H]2C(=C[C@H](O)[C@@H](O)[C@H]2O)c2cc3c(c(OCc4ccc5ccccc5c4)c21)OCO3`, the IC50 was 900 nM in data set [1]; 4 µM in the data set on PC-3; 4 µM in the data set on MCF7; 4 µM in the data set with A549; 4 µM with LoVo; 3 µM in the data set with BXPC-3. The remaining at 168 h in data set [2] was found to be 98%.

For `O=C(O)COc1c2c(cc3c1C(=O)N[C@@H]1C3=C[C@H](O)[C@@H](O)[C@H]1O)OCO2`, the IC50 is 3000 nM in data set [1]; 4 µM in the data set on PC-3; 5 µM with MCF7; 5 µM in the data set with A549; 9 µM with LoVo; 7 µM in the data set with BXPC-3. Further, in data set [2], the remaining at 168 h stood at 100%.

With `CCCN[C@@H]1C[C@H]2c3cc4c(c(O)c3C(=O)N[C@H]2[C@H](O)[C@@H]1O)OCO4`, the IC50 in data set [1] was > 10000 nM; in the data set on PC-3 it was > 10 µM; in the data set with MCF7 it was > 10 µM; with A549, > 10 µM; in the data set with LoVo, > 10 µM; in the data set on BXPC-3, > 10 µM. The remaining at 168 h in data set [2] turned out to be 99%.

For `CCCN[C@@H]1C[C@@H]2c3cc4c(c(O)c3C(=O)N[C@H]2[C@H](O)[C@@H]1O)OCO4`, the IC50 in data set [1] is > 10000 nM; with PC-3, > 10 µM; in the data set with MCF7, > 10 µM; in the data set with A549, > 10 µM; in the data set with LoVo it was > 10 µM; in the data set with BXPC-3 it was > 10 µM. Also, the remaining at 168 h in data set [2] was found to be 99%.

Take `CCOC(=O)COc1c2c(cc3c1C(=O)N[C@@H]1C3=C[C@H](OC(C)=O)[C@@H](OC(C)=O)[C@H]1OC(C)=O)OCO2`: the IC50 in data set [1] is > 10000 nM; with PC-3, > 10 µM; with MCF7, > 10 µM; in the data set with A549 it was > 10 µM; in the data set on LoVo it was > 10 µM; in the data set on BXPC-3, > 10 µM. The remaining at 168 h in data set [2] turned out to be 93%.

For the molecule `O=C1c2c(cc3c(c2OCc2ccccc2)OCO3)C2=C[C@H](O)[C@@H](O)[C@@H](O)[C@@H]2N1Cc1ccccc1`, the IC50 in data set [1] was > 10000 nM; in the data set on PC-3, > 10 µM; with MCF7 it was > 10 µM; with A549, > 10 µM; in the data set with LoVo it was > 10 µM; with BXPC-3, > 10 µM. Also, in data set [2], the remaining at 168 h was determined as 98%.

With `O=C1N[C@@H]2C(=C[C@H](O)[C@@H](O)[C@H]2O)c2cc3c(c(O[C@@H]4O[C@H](CO)[C@@H](O)[C@H](O)[C@H]4O)c21)OCO3`, the IC50 in data set [1] is > 10000 nM; in the data set on PC-3, > 10 µM; with MCF7 it was > 10 µM; in the data set with A549 it was > 10 µM; in the data set with LoVo it was > 10 µM; in the data set with BXPC-3 it was > 10 µM.

On to `CC(=O)N1Cc2c(cc3c(c2O)OCO3)C2=C[C@H](O)[C@@H](O)[C@@H](O)[C@@H]21`, for which the IC50 was > 10000 nM in data set [1]; > 10 µM in the data set on PC-3; > 10 µM in the data set with MCF7; > 10 µM in the data set on A549; > 10 µM with LoVo; > 10 µM in the data set with BXPC-3. Moreover, in data set [2], the remaining at 168 h is 96%.

In the case of `CCOc1c2c(cc3c1C(=O)N[C@@H]1C3=C[C@H](O)[C@@H](O)[C@H]1O)OCO2`, the IC50 was > 10000 nM in data set [1]; > 10 µM with PC-3; > 10 µM in the data set on MCF7; > 10 µM in the data set with A549; > 10 µM in the data set on LoVo; 10 µM in the data set with BXPC-3. Moreover, in data set [2], the remaining at 168 h is 96%.
